# Assay outcomes (PubChem BioAssay)
# ABCB6 inh 2 – inhibitors of human ABC transporter ABCB6; AID 602162; K562-ABCB6 porphyrin accumulation, flow cytometry, 1 h; stronger effect = lower value; fluorescence ratio to DMSO, % at 10 µM; hit rate 0.19% among 360,000;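 active = fluorescence ratio to DMSO below 75%, the collection mean minus 3 SD; inconclusive = too few cells collected in the well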;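 also: signal is porphyrin accumulated inside mitochondria; lower ratio means ABCB6 inhibition with less porphyrin fluorescence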
# Target sequence (Q9NP58 whole entry, looked up): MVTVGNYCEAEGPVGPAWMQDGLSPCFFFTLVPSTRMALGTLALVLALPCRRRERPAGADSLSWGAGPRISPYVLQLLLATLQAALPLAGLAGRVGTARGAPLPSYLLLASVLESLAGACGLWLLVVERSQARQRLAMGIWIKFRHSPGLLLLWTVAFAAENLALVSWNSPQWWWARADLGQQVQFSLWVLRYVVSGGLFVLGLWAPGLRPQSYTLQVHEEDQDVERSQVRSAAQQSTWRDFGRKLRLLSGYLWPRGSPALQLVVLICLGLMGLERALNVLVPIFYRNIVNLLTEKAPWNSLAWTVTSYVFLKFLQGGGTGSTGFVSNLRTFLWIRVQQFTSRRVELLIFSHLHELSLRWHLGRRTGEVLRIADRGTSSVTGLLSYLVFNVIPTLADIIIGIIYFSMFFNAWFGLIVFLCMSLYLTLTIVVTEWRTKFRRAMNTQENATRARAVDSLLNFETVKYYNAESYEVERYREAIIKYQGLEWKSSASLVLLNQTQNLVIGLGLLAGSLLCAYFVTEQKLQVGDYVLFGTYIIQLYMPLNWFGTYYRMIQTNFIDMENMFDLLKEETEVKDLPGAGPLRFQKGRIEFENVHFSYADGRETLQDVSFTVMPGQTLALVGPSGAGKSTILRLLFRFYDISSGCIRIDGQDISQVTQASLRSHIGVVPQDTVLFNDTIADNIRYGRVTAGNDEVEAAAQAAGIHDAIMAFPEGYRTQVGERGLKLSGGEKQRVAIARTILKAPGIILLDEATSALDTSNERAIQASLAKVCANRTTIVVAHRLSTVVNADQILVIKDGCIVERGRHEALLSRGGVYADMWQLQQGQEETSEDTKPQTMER
# Granule exo inh – blocks lytic granule exocytosis. TALL-104 LAMP-1 surface exposure, flow cytometry; cells stimulated with thapsigargin and PMA. inhibition, % at 10 µM. hit rate 0.66% among 360,000. AID 651702;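 active = inhibition above about 55%, limit read from the data; inconclusive = no clear call, values can overlap the other calls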
# VLA-4 inh – inhibition in a human VLA-4 binding assay | P13612 | VLA-4 expressing cells, ligand binding flow cytometry | inhibition, % (about 7 µM as worked out from the volumes in the protocol) | hit rate 0.2% among 330,000 | AID 2557; in the data active = inhibition above about 50%
# DAGLB inh – blocks human DAGLB lipase activity; Q8NCG7; HEK293T DAGLB membrane lysate, EnzChek fluorogenic substrate; inhibition, % at 5.17 µM; hit rate 0.059% among 340,000; in the data active = inhibition above about 34%
# MT1-MMP act inh – MT1-MMP (human) activation inhibition. AID 651647. hit rate 0.061% among 360,000. HT1080 RFP-PRO-GFP cells, GFP/RFP ratio fluorescence, overnight; percent of plate control window, DMSO zero. P50281. GFP/RFP ratio change, % at 20 µM;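 active = GFP/RFP ratio change of at least 30% with cell ATP level not reduced by more than half and red fluorescence within 50% of control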
#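 Read-out: GFP/RFP fluorescence ratio; Test system: RFP-PRO-GFP reporter HT1080 cells; Compound dosing: single-point 20 µM compound, 1% DMSO; Times: overnight compound exposure at 37 °C.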
# FGF22 binding – shifts melting point of recombinant human FGF22; Q9HCT0; recombinant FGF22 thermal shift, SYPRO orange fluorescence; percent of sucrose octasulfate shift, DMSO zero; activity (Tm shift, normalised), % at 9.99 µM; hit rate 1.5% among 340,000; AID 651658;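 active = mean Tm shift, scaled 0 neutral to 100 positive control, at about 1.3% or above, every replicate too, limit read from the data; inconclusive = no clear call, values can overlap the other calls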
# A number is an active result; i = inactive; ? = inconclusive; nt = not tested or not shown. Sampled rows, rich in hits. Any-hit rate of the full collection: about 2%.
SMILES,ABCB6 inh 2,Granule exo inh,VLA-4 inh,DAGLB inh,MT1-MMP act inh,FGF22 binding
Nn1c(SCC(=O)NCCC2=CCCCC2)nnc1-c1cccnc1,i,i,nt,i,i,i
CCC(=O)Nc1ccc2c(c1)OC[C@H](C)N(C(=O)CC1CC1)C[C@@H](C)[C@H](OC)CN(C)C2=O,nt,nt,nt,nt,nt,i
N#CCC(=O)c1ccccc1Oc1ccc(Cl)cc1,i,i,i,i,i,43.7
N#Cc1cccn1-c1nccs1,i,i,i,i,i,43
O=[N+]([O-])c1cccc(/C(=N/N=C/c2ccccc2Br)C23CN4CN(CN(C4)C2)C3)c1,i,i,i,i,i,nt
O=C(C[C@@H]1C[C@@H]2c3cc(NC(=O)Cc4ccncc4)ccc3O[C@@H]2[C@@H](CO)O1)NCc1cccnc1,nt,nt,nt,nt,nt,i
CCCCCCCCOC(=O)c1nc(Cl)c(Cl)c(N)c1Cl,i,i,i,i,i,1.5
CO[C@H]1CN(C)C(=O)c2ccc(NC(=O)c3cnccn3)cc2OC[C@H](C)N(CC2CC2)C[C@H]1C,nt,nt,nt,nt,nt,i
NC(=O)C1CCN(C(=O)CNC(=O)c2ccc(F)cc2)CC1,i,i,i,i,i,44
CC(=O)Nc1ccc(NC(=O)C(c2ccccc2)c2ccccc2)cc1,i,i,i,i,i,i
CC(C)C#Cc1ccc([C@@H]2[C@H](CO)N3CCCCN(C(=O)c4ccc5c(c4)OCO5)C[C@@H]23)cc1,nt,nt,nt,nt,nt,i
COc1cc2oc(=O)cc(C)c2c(OC)c1OC,i,i,i,i,i,43
COc1ccc(NC(=O)Nc2ccc3c(c2)C(=O)N([C@@H](C)CO)C[C@H](C)[C@H](CN(C)C(=O)c2ccccc2)OCCCC[C@H](C)O3)cc1,nt,nt,nt,nt,nt,1.4
CN(C)CCNc1nc2sc3c(c2c(=O)n1-c1ccccc1)CCCCC3,i,i,i,i,i,i
CCS(=O)(=O)Nc1ccc2c(c1)C(=O)N(C)C[C@H](OC)[C@H](C)CN(Cc1nccs1)[C@@H](C)CO2,nt,nt,nt,nt,nt,i
O=C(CNc1ccccc1)N/N=C/c1ccc([N+](=O)[O-])cc1,i,i,62,i,i,nt
N=c1c2c(n(Cc3ccc(Br)cc3)c3c1CCC3)CCCC2,i,i,i,i,i,43.4
CCN(CC)C1CCN(C(=O)c2ccc(OC3CCN(Cc4ccccn4)CC3)cc2)C1 (centres undefined),i,i,i,i,i,i
CO[C@H]1CN(C)C(=O)c2cc(NC(=O)C3CC3)ccc2OC[C@H](C)N(C(=O)c2ccncc2)C[C@@H]1C,nt,nt,nt,nt,nt,i
O=C(c1cc2c(=O)n3ccccc3nc2s1)N1CCN(Cc2ccc3c(c2)OCO3)CC1,i,i,i,i,i,43
N#CC1=C(S)N(c2ccc(F)cc2)C2(CCCCC2)NC1=O,i,80.6,i,i,i,i
O=C1/C(=C\c2ccc(Br)cc2)SC(=S)N1NS(=O)(=O)c1ccccc1,i,57,i,i,i,i
O=C(C[C@@H]1CC[C@@H]2[C@H](COC[C@@H](O)CN2C(=O)Nc2ccc(F)cc2)O1)NCCc1ccccc1,nt,nt,nt,nt,nt,i
COc1ccc(C(=O)NC(=S)Nc2ccc(Cc3ccncc3)cc2)cc1,i,i,i,i,i,44
O=S(=O)(O)c1cc(O)c2c(O)c(N=Nc3cc(Cl)ccc3O)c(S(=O)(=O)O)cc2c1,i,i,i,i,77,nt
SMILES,ABCB6 inh 2,Granule exo inh,VLA-4 inh,DAGLB inh,MT1-MMP act inh,FGF22 binding
C[C@@H]1CN([C@H](C)CO)C(=O)Cc2cc(NC(=O)Cc3cn(C)c4ccccc34)ccc2O[C@H]1CN(C)C(=O)Nc1ccc2c(c1)OCO2,nt,nt,nt,nt,nt,i
Cc1noc(C)c1S(=O)(=O)N(C)C[C@H]1Oc2ccc(NC(=O)Nc3ccc4c(c3)OCO4)cc2CC(=O)N([C@@H](C)CO)C[C@@H]1C,nt,nt,nt,nt,nt,i
O=C(Cn1ccc(=O)[nH]c1=O)Nc1ccc(O)c([N+](=O)[O-])c1,i,i,nt,i,i,43
CCn1c(SCC(=O)N/N=C(/C)c2ccncc2)nc2ccccc21,i,60,i,i,i,i
FC(F)(F)c1cnc(C(c2ccccc2)c2ncn[nH]2)c(Cl)c1 (centres undefined),i,i,i,i,i,43
COc1ccc(OC)c(N)c1,i,i,i,i,37,nt
O=C(N/N=C/c1ccccc1F)c1ccccc1OCc1ccccc1,i,107,i,i,i,i
C[C@@H]1CN([C@@H](C)CO)C(=O)CCCn2cc(nn2)CO[C@@H]1CN(C)C(=O)Nc1ccc(F)cc1,nt,nt,nt,nt,nt,i
COC(=O)CSc1nnc(CNC(=O)c2ccc(S(=O)(=O)N(C)C)cc2)n1C,i,i,i,i,i,43.3
CO[C@H]1CN(C)C(=O)c2ccc(NC(=O)C3CC3)cc2OC[C@H](C)N(CCC(F)(F)F)C[C@@H]1C,nt,nt,nt,nt,nt,i
C#CCOCCOCCOCCNc1nc(N2CCN(C(=O)CCCCCCCCCCNC(=O)[C@H](CO)n3cc(CCCSC)nn3)CC2)nc(N2CCN(C(=O)CCCCCCCCCCNC(=O)[C@H](CO)n3cc(CCCSC)nn3)CC2)n1,74,i,i,i,i,i
C[C@@H]1CN([C@H](C)CO)C(=O)Cc2cc(NC(=O)CCCN(C)C)ccc2O[C@@H]1CN(C)S(=O)(=O)c1ccccc1,nt,nt,nt,nt,nt,i
COCC(=O)Nc1ccc2c(c1)[C@@H]1C[C@H](CC(=O)N(C)C)O[C@H](CO)[C@@H]1O2,nt,nt,nt,nt,nt,i
O=C(Nc1ccncc1)Nc1ccccc1Cl,i,i,i,i,i,i
CC(C)C(NC(=O)c1ccccc1Br)c1ccccc1 (centres undefined),i,i,i,i,i,43
COc1ccc(NC(=O)Nc2ccc3c(c2)C(=O)N([C@H](C)CO)C[C@H](C)[C@H](CN(C)C(=O)Nc2c(C)noc2C)O3)cc1,nt,nt,nt,nt,nt,i
COc1ccc(N/C=C/C(=O)c2ccc(OC)c(OC)c2)cc1,i,i,i,i,i,i
C[C@@H]1CN([C@H](C)CO)C(=O)c2cc(-c3ccccc3)cnc2O[C@H]1CN(C)C(=O)c1ccccn1,nt,nt,nt,nt,nt,i
COc1ccc([C@@H]2[C@@H](C)N(c3ccccc3)c3ccccc3C(=O)N2Cc2ccccc2)cc1,i,i,nt,i,i,44
C[C@@H]1CN([C@@H](C)CO)S(=O)(=O)c2ccc(-c3ccc(F)cc3)cc2O[C@H]1CN(C)S(C)(=O)=O,nt,nt,nt,nt,nt,i
COCCNS(=O)(=O)c1ccc2c3c(cccc13)C(=O)N2C,i,i,i,i,i,43
C[C@@H]1CCCCO[C@H](CN(C)S(=O)(=O)c2ccccc2)[C@@H](C)CN([C@@H](C)CO)C(=O)c2cc(NC(=O)Nc3ccccc3)ccc2O1,nt,nt,nt,nt,nt,i
O=C(CC(F)(F)F)N1C[C@H]2[C@@H](c3ccccc31)[C@H](CO)N2C(=O)CN1CCOCC1,nt,nt,nt,nt,nt,i
